HNF4A DNA FP – change in binding of human HNF4 alpha to DNA; P41235; HNF4a-FITC DNA binding, fluorescence polarization, 1 h; activity change, % at 10 µM; 360,000 compounds, 0.3% hits; AID 1224865; in the data active = activity change above about 30%, passing the limit was not always enough
Target sequence (P41235 whole entry, looked up): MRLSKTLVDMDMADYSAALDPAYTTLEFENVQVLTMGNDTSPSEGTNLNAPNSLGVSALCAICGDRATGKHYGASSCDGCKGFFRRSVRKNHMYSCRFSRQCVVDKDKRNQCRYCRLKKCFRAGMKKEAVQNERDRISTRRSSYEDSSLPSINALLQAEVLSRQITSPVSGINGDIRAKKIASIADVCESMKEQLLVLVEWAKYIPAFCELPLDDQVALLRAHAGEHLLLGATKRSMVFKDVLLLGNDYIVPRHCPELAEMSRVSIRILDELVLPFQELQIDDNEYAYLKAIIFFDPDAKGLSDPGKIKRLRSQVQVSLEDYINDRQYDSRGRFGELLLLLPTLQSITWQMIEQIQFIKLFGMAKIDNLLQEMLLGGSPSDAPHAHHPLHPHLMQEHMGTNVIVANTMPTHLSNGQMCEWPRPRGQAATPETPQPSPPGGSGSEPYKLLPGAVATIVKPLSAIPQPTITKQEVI
IDE cell inh – cellular human IDE inhibition. 320,000 compounds, 0.41% hits. inhibition, % at 5.59 µM. HEK cells, FAbetaB cleavage, fluorescence polarization. P14735;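 active = percent inhibition above the average of all tested compounds plus 3 SD, set per screening campaign, cut at about 16% in these data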;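 note: IDE supplied by intact live HEK cells; FP after avidin binding of uncleaved biotin substrate so inhibition keeps polarization high; 0% = DMSO wells and 100% = 60 µM reference IDE inhibitor Ii1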
CSN inh – blocks human CSN-mediated cullin deneddylation. inhibition, % at 12.5 µM. 360,000 compounds, 0.38% hits. Q92905. AID 651999. Purified CSN, SCF-Nedd8-OG deneddylation, fluorescence polarization;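 active = pattern-corrected inhibition above about 35%, with an unprinted fluorescence ratio check between 0.5 and 1.5, limit read from the data, passing the limit was not always enough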;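 note: 0% = enzyme with substrate and 100% = substrate without enzyme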
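test system = HEK293T-derived human Csn5 enzyme | amount = 0.24 nM Csn5 enzyme, final concentration | medium = Tris/NaCl/DTT buffer, pH 7.5 | schedule = 90 min reaction at room temperature | signal = FP | evaluation = inhibition of Csn5 cleavage, % | compound dosing = single dose of 12.5 µM compound with 0.25% DMSO | probe or stimulus = 10 nM SCFSkp2-Nedd8OG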
TPT1 inhibitor – C. albicans TPT1 enzyme inhibition; recombinant caTPT1, FP RNA substrate dephosphorylation; 300,000 compounds, 0.81% hits; inhibition, % at 5 µM;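 active = inhibition above the mean of all tested compounds plus 3 SD, set per screening campaign, cut at about 24% in these data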;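 note: plate controls were DMSO alone for no effect and ferristatin control at 100 nM for full effect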
IDE cell activ – boosts human insulin-degrading enzyme activity in HEK cells | P14735 | activation, % at 5.96 µM | FAbeta-B cleavage, fluorescence polarization; 0% vehicle, 100% cell-free pure enzyme wells | 340,000 compounds, 0.073% hits;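 active = activation above the mean of all tested compounds plus 3 SD, set per screening campaign, cut at about 17% in these data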
The depositor's hits bear a star; . = no result shown. An excerpt weighted towards active compounds, which were near 1.4% of everything screened.

SMILES	HNF4A DNA FP	IDE cell inh	CSN inh	TPT1 inhibitor	IDE cell activ
COCCN1C(=O)CN(S(C)(=O)=O)CC1(C)C(=O)Nc1c(C)cccc1C (stereo not drawn)	1.6	.	-5.1	.	.
Cc1ccc(S(=O)(=O)NC(=O)C2(C)CCN2C(=O)c2ccc(C(F)(F)F)nc2C)cc1 (stereo not drawn)	2.9	.	-0.9	.	.
O=c1c(O)c(-c2ccccc2)oc2ccccc12	2.3	.	1.6	.	-7.0
O=C(/C=C/c1ccco1)Nc1ccc(-c2nc3ccccc3[nH]2)cc1	65.6*	8.1	5.0	-0.6	-2.0
COc1ccc(-c2ccc3c(c2)S(=O)(=O)c2cccc(C(=O)N4CCN(c5c(Cl)cncc5Cl)CC4)c2C3=O)cc1OC	42.2*	-4.2	21.0	.	3.8
Cc1nnc(NC(=O)C2CCCO2)s1 (stereo not drawn)	0.1	-3.6	-0.2	-2.8	-3.0
COC(=O)Cn1c(=NC(=O)c2sc3ccccc3c2Cl)sc2cc(S(N)(=O)=O)ccc21	-1.6	20.3*	-0.9	6.9	-3.3
COc1ccc(CCC(=O)OCC(=O)Nc2sccc2C(N)=O)cc1OC	2.3	-4.3	1.9	.	-2.3
CC1(c2nnnn2-c2ccc3c(c2)OCCO3)CCC(=O)N1CCCn1ccnc1 (stereo not drawn)	-0.7	.	102.3*	.	.
CCOC(=O)[C@]12CCCC=C1N(Cc1ccccc1)C(=O)[C@H](CC(=O)N1CCN(C(=O)C3CC3)CC1)C2	2.2	.	-7.0	.	.
N#Cc1c(-c2ccccc2)nc(SCc2ccc(Cl)cc2)[nH]c1=O	0.0	3.4	-4.2	-1.2	0.7
Cc1cccc(C(=O)NC(=S)Nc2ccccc2C(=O)O)c1	7.8	8.6	78.5*	-3.0	6.2
CC1(c2nnnn2-c2ccc3c(c2)OCCO3)CCC(=O)N1CCCN1CCOCC1 (stereo not drawn)	1.9	.	1.6	.	.
COc1ccc(CN2C(=O)Cc3c2nc(N)c2c(N)nc(N4CCOCC4)c(C#N)c32)cc1	5.5	7.3	11.2	10.2	2.5
COc1ccc(NC(=O)CSc2nc3[nH]ncc3c(=O)n2-c2ccccc2OC)cc1OC	-0.6	20.8*	5.7	1.6	-19.3
O=c1[nH]c2ccccc2nc1Cc1ccccc1	-1.0	-0.2	-1.1	2.8	7.3
COc1ccc(N(C(=O)c2ccncc2)S(=O)(=O)c2ccc(F)cc2)cc1	7.2	3.4	85.5*	-3.2	-5.2
CCOC(=O)C1=C(c2ccccc2)NC(=O)NC1c1ccc(OC)cc1 (stereo not drawn)	-3.9	-0.2	107.3*	-1.6	2.3
CC1=NOC(=O)/C1=C\c1ccc(-c2cccc(Cl)c2)o1	0.8	2.0	8.7	12.1	-2.5
O=c1[nH]c2cc3ccccc3cc2nc1-c1nnnn1C1CCCC1	-7.8	.	1.0	.	.
O=[N+]([O-])c1ccc(C=CC=Cc2ccccc2)cc1	26.0	.	36.5*	.	.
CCCCCc1nnc(NC(=O)C2CCCO2)s1 (stereo not drawn)	-1.3	1.3	0.8	0.2	35.7*
COCCNC(=O)c1sc2ncn(CC(=O)N3CCCCC3)c(=O)c2c1C	64.5*	4.7	1.0	-6.5	7.2
CCOC(=O)CC1(C)Sc2ccccc2N1S(=O)(=O)c1ccc(C)cc1 (stereo not drawn)	2.0	.	0.7	.	.
NC1=NC[C@H](Cc2ccccc2)N1CCc1cccc(F)c1	9.9	-4.8	63.4*	-1.9	5.2
SMILES	HNF4A DNA FP	IDE cell inh	CSN inh	TPT1 inhibitor	IDE cell activ
CCN(CC)CCOC(=O)c1ccc(N/C=C(/C#N)c2nc(-c3ccc(OC)cc3)cs2)cc1	238.2	2.8	137.1*	6.2	4.6
CC(C)NC(=O)C1(C)Cc2c(-c3ccc(N(C)C)cc3)ccnc2O1 (stereo not drawn)	2.8	.	-2.5	.	.
COC(=O)Cc1ccc(OC2(C)CCN(Cc3ccccc3OC(F)F)C2)cc1 (stereo not drawn)	3.5	.	-4.3	.	.
CCC1CCCCN1S(=O)(=O)c1ccc(S(=O)(=O)N2CCN(S(=O)(=O)CC)CC2)cc1 (stereo not drawn)	2.1	5.6	4.2	-3.3	17.7*
COc1ccc(-c2c(C(=O)c3ccc(Br)cc3)[nH]c(N)c2C(=O)c2ccccc2)cc1OC	-2.4	.	-0.5	.	.
C#CCOCCOCCOCCNc1nc(N2CCN(C(=O)CCCCCCCCCCNC(=O)[C@H](CCCCN)n3cc(CCO)nn3)CC2)nc(N2CCN(C(=O)CCCCCCCCCCNC(=O)[C@H](CCCN=C(N)N)n3cc(C[C@@H](C)CC)nn3)CC2)n1	163.8	1.3	109.0*	4.7	40.1*
CC1(C(=O)NCc2ccccc2)CSCC(=O)N1Cc1cccc(C(F)(F)F)c1 (stereo not drawn)	3.0	.	-0.2	.	.
N#CC(C#N)=C1C=C2C=C(N3CCOCC3)CCC2CC1 (stereo not drawn)	-111.7	.	-100.7	.	58.4*
CCc1ccc(C2=NN(S(C)(=O)=O)C(c3cccs3)C2)cc1 (stereo not drawn)	91.6*	12.6	1.5	8.3	-8.2
Cc1nc2nc(SCC(=O)NCCCN3CCCCCC3)nn2c(C)c1Cc1ccccc1	68.3*	-0.4	88.0*	-2.2	0.1
Cc1sc2nc(COC(=O)c3ccc(N4CCCC(C)C4)c([N+](=O)[O-])c3)[nH]c(=O)c2c1C (stereo not drawn)	2.6	-0.3	-3.1	2.5	3.5
NC(=O)CC(NC(=O)Cc1cccc2ccccc12)c1ccc(NC2CCCC2)c([N+](=O)[O-])c1 (stereo not drawn)	7.2	.	-2.1	.	0.8
O=C(c1ccco1)N1CCN(c2c(-c3ccccc3)c3cc(Cl)ccc3[nH]c2=O)CC1	-0.1	1.7	6.5	-2.3	3.4
COc1ccc(N2CCN(C(=O)C(=O)c3cc(OC)c4ccccc4c3)CC2)cc1	-0.9	.	-0.2	.	.
COc1ccc(/C=C2\SC(=S)N(CCC(=O)Nc3ccccc3C(=O)O)C2=O)cc1	-4.5	2.3	-0.5	1.7	4.4
Cc1ccc(C)c(NC(=S)Nc2cccc3cnccc23)c1	0.6	-2.8	35.5*	0.2	0.5
CCCCC(CC)CN=C(N)NC(N)=NCCCCCCN=C(N)NC(N)=NCC(CC)CCCC (stereo not drawn)	97.6*	-13.4	126.9*	-0.7	13.2
CN1/C(=C\C=N\NC(=O)c2ccc(O)cc2)C(C)(C)c2ccccc21	38.4*	6.7	32.6	-13.3	2.1
Cc1ccc2cc3c(N)c(C(=O)N4CC(=O)Nc5ccccc54)sc3nc2c1	.	-1.8	.	34.0*	.
O=C(CSc1nc2ccccc2c(=O)[nH]1)c1cccs1	2.0	-1.2	0.5	-2.1	1.2
O=c1oc(/C=C/c2ccccc2)nc2sc3c(c12)CCC3	47.3*	1.2	3.5	2.3	3.0
Cc1c(NC(=O)C2CCCN2S(=O)(=O)c2ccccc2)c(=O)n(-c2ccccc2)n1C (stereo not drawn)	1.6	-1.1	56.6*	-0.7	5.4
CCN(CC)c1ccc(/C=C/c2nc3ccccc3s2)cc1	.	11.6	.	177.9*	.
Cc1cccc(NC(=O)c2cc(S(=O)(=O)N3CCCCC3)c[nH]2)c1	3.4	.	-0.9	.	.
Cn1c2c(c(=O)n(C)c1=O)CS(=O)c1ccccc1N2 (stereo not drawn)	-1.6	.	-3.2	.	.
CN1c2ccccc2C(C)(C)C12C=Cc1cc(O)ccc1O2 (stereo not drawn)	34.6*	-2.6	25.8	13.2	1.8

Screening results from PubChem.
